Screening data from PubChem.
In the library only some 0.85% were active in any assay of this set; here they are far more common.
V1aR_counter = agonists of human V1a receptor, primary screen, counter-screen for OXTR agonist project, fluorescence, CHO-V1R cells. Vasopressin V1a receptor (Homo sapiens), P37288. Fluo-8 calcium fluorescence, agonist mode; 0% DMSO, 100% 3 nM vasopressin. activation, % at 3 µM. 320,000 tested, 0.25% active;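 active = activation above the mean activation of all tested compounds plus 3 SD, per screening run, cut at about 20% in these data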;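 also: signal is peak over basal fluorescence ratio across a 100 second FLIPR read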
Target sequence (P37288 whole entry, looked up): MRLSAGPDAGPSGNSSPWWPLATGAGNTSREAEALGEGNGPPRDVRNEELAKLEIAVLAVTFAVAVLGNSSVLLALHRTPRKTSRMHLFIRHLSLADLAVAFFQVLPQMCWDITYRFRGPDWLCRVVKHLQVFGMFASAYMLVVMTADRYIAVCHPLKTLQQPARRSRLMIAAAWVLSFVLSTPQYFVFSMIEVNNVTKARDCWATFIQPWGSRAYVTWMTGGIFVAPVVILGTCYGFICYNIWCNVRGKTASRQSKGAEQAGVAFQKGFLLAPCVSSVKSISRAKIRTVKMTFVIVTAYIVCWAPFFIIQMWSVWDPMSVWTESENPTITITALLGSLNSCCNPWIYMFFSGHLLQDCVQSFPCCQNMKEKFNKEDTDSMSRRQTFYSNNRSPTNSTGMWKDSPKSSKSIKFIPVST
TRPN1_ag = zebrafish TRPN1 channel agonists, primary screen, cell-based, HEK293, calcium fluorescence. 220,000 tested, 0.18% active. HEK293 zebrafish TRPN1-YFP, Fluo-8 calcium fluorescence; 100% = response to 87 µM carbachol. activation, % at 3 µM. AID 1424, 2008. transient receptor potential cation channel N1 (TRPN1/NompC), Danio rerio;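 active = activation above its plate's cutoff, the mean activation of test wells on that plate plus 3 SD, cut at about 19% in these data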;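 also: 0% = DMSO alone and 100% = 87 µM carbachol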
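Assay system: Zebrafish TRPN1-YFP in HEK293 cells | Incubation: Dye loading 1 h at 37 °C, then 30 min room temperature | Measured by: Kinetic Fluo-8 fluorescence, ex 470-495, em 515-575 nm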
CRFR2-BP_ag = agonists of CRF-BP/CRF-R2 complex, primary screen, cell-based, HEK293, calcium dye fluorescence, uHTS. activation, % at 13.2 µM. AID 588473, 2011. 350,000 tested, 0.46% active. calcium dye fluorescence (FLIPR); percent of saturating CRF peptide response;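 active = activation of at least 50%, plus an integration ratio under a set limit after plate pattern correction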;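 also: plate controls were neutral control wells without compound for no effect and CRF at EC100 for full effect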
OXTR_ag = human OXTR agonists, primary screen, fluorescence, CHO-OTR cells, Fluo-8 calcium; AID 2435, 2010; activation, % at 3 µM; Oxytocin receptor (Homo sapiens), P30559; 320,000 tested, 0.32% active; Fluo-8 calcium fluorescence; normalized: DMSO 0%, oxytocin 100%;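 active = activation above the mean of all tested compounds plus 3 SD, cutoff set per screening run, cut at about 20% in these data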;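 also: peak over basal fluorescence ratio from a 100 s FLIPR kinetic read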
OXTR_potentiator = human OXTR potentiators, primary screen, fluorescence, CHO-OTR cells, Fluo-8 calcium. Oxytocin receptor (Homo sapiens), P30559. Fluo-8 calcium fluorescence, potentiator mode; 0% = oxytocin EC15, 100% = EC100. activation, % at 3 µM. 320,000 tested, 0.061% active. AID 2445, 2010;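 active = activation above that plate's cutoff, the mean activation of tested compounds plus 3 SD, cut at about 6.6% in these data, passing the limit was not always enough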;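 also: 100% uses oxytocin at 75 nM as the full agonist control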
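Assay system: CHO cell line stably expressing human OTR | Also added: Oxytocin at about EC15, sub-maximal agonist stimulus | Times: Compound 6 min at room temperature before oxytocin, 100 s read | Measured by: Fluo-8 intracellular calcium fluorescence, ex 470-495, em 515-575 nm | Controls: EC15 oxytocin alone as 0%, 75 nM oxytocin as 100%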
TRPML3_agonist = human TRPML3 channel agonists, primary screen, cell-based, HEK293 TRPML3-YFP, Fluo-8 calcium fluorescence, 3 µM; 100% = the carbachol control signal; activation, % at 3 µM; 220,000 tested, 0.29% active;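 active = activation above its plate's cutoff, the mean activation of the plate's test wells plus 3 SD, cut at about 12% in these data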;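 also: 0% = DMSO only wells and 100% = carbachol wells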
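Test system: TRPML3-YFP stable HEK293 cells. Doses: single point at 3 µM. Incubation: dye loading 1 h 37 °C then 30 min ambient, 125 s read. Signal: Fluo-8 calcium dye fluorescence, ex 470-495, em 515-575 nm. Measure: percent activation from peak-to-basal fluorescence ratio, scaled between DMSO and carbachol.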
TRPN1_counter = zebrafish TRPN1 channel agonists, counter-screen for TRPML3 agonist project, cell-based, HEK293 TRPN1-YFP, Fluo-8 calcium; shares compounds with TRPML3_agonist; Fluo-8 calcium fluorescence; scaled: carbachol wells 100%, DMSO wells 0%; activation, % at 3 µM; 310 tested, 10% active; AID 1525, 2009;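 active = mean activation over replicates above a set limit taken from the earlier TRPN1 channel primary screen, cut at about 19% in these data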;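 also: 100% = carbachol and 0% = 0.3% DMSO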
TRPML3_confirm = human TRPML3 channel agonists, confirmation, cell-based, HEK293 TRPML3-YFP, Fluo-8 calcium, triplicate; activation, % at 3 µM; AID 1526, 2009; 310 tested, 80% active; shares compounds with TRPML3_agonist; Fluo-8 calcium fluorescence; 100% set by carbachol, 0% by DMSO;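 active = activation above a set limit derived from the earlier primary screen, cut at about 12% in these data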
OXTR_agonist_cf = human OXTR agonists, confirmation, fluorescence, CHO-OTR cells, triplicate; activation, % at 3 µM; 390 tested, 20% active; AID 434963, 2010; Fluo-8 calcium fluorescence, agonist; shares compounds with OXTR_ag;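 active = mean activation above about 20% derived from the earlier single-dose screen, limit read from the data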;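 also: peak over minimum fluorescence ratio per well during a 100 second FLIPR read; 0% = DMSO alone and 100% = oxytocin high control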
V1aR_counter_3x = V1a receptor agonists, calcium signal, counter-screen for OXTR agonist project, triplicate, fluorescence, CHO-V1R cells | shares compounds with OXTR_ag | Fluo-8 calcium fluorescence | activation, % at 3 µM | 390 tested, 10% active | AID 434991, 2010;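 active = mean activation over triplicate exceeds the hit threshold set in the earlier primary screen, cut at about 20% in these data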;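 also: peak over basal fluorescence ratio within a 100 second read; 0% = DMSO alone and 100% = 3 nM vasopressin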
OXTR_pot_confirm = human OXTR potentiators, confirmation, fluorescence, CHO-OTR cells, triplicate. shares compounds with OXTR_potentiator. Fluo-8 calcium fluorescence, potentiation; scaled from low-dose to maximal oxytocin. activation, % at 3 µM. 180 tested, under 10 active;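 active = mean percent activation over triplicates above a cutoff set from solvent-only control plates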;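 also: compounds tested in the presence of an EC15 dose of oxytocin; 0% = EC15 oxytocin with DMSO and 100% = EC100 oxytocin with DMSO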
V1aR_agonist_cf = V1a receptor agonists, calcium signal, confirmation, Fluo-8 calcium fluorescence, CHO-V1R cells; shares compounds with V1aR_counter; agonist; activation, % at 3 µM; 180 tested, 20% active; AID 434964, 2010;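 active = average activation exceeds primary screen hit cutoff, cut at about 21% in these data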;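 also: peak over basal fluorescence ratio during a 100 s FLIPR read; 0% = DMSO only wells and 100% = 3 nM vasopressin wells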
OXTR_ag_counter = human OXTR agonists, counter-screen for V1R agonist project, fluorescence, CHO-OTR cells, triplicate; shares compounds with V1aR_counter; Fluo-8 calcium fluorescence; activation, % at 3 µM; 180 tested, 10% active;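 active = mean activation over three repeats above the cutoff from the earlier oxytocin receptor agonist screen, cut at about 20% in these data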;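 also: peak over minimum fluorescence ratio within a 100 second FLIPR read; 0% = DMSO only wells and 100% = oxytocin high control wells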
Starred values were filed as active, the others as inactive; · = not tested or not shown.

SMILES V1aR_counter TRPN1_ag CRFR2-BP_ag OXTR_ag OXTR_potentiator TRPML3_agonist others
N=C1c2ccccc2CN1CC(=O)c1ccccc1 -1 0 4 0 -7 0
COC(=O)C1=CCCN(C)C1 1 6 4 1 -3 20* TRPN1_counter=12;TRPML3_confirm=46*
Cc1ccccc1N1C(=O)/C(=C/c2ccco2)C(=O)NC1=S 4 · · 2 -5 ·
CCOc1ccc(-n2c(O)c(C=NCCN(CC)CC)c(=O)[nH]c2=O)cc1 0 -1 -1 3 13* 1 OXTR_pot_confirm=-6
CCCCn1c(O)c(C(CC)=NCCCN(C)C)c(=O)[nH]c1=O 0 0 0 0 -1 0
COc1ccc(CN2C(=O)NC(=O)/C(=C/c3ccoc3)C2=O)cc1 33* 18 10 17 -22 11 V1aR_agonist_cf=1;OXTR_ag_counter=1
O=C(COc1ccc2ccc(=O)oc2c1)N1CCC(C(=O)O)(c2ccccc2)CC1 1 · 2 1 -1 ·
C=CCn1c(O)c(C(CC)=Nc2cccc(C(=O)O)c2)c(=O)[nH]c1=O 22* 1 2 1 -6 0 V1aR_agonist_cf=0;OXTR_ag_counter=-1
COC(=O)C1=CO[C@@H](C)[C@@H]2CN3CC[C@@]4(C(=O)Nc5ccccc54)[C@@H]3C[C@H]12 0 -1 2 1 -6 -1
Cc1cccc(-n2c(O)c(/C=C/C=Nc3ccccc3)c(=O)[nH]c2=O)c1 12 7 56* 23* -7 7 OXTR_agonist_cf=26*;V1aR_counter_3x=35*
Cc1cc2c(C(C)C)c(O)c(O)c(C=O)c2c(O)c1-c1c(C)cc2c(C(C)C)c(O)c(O)c(C=O)c2c1O · -1 · · · 0
COc1ccc(CN2C(=O)NC(=O)/C(=C/c3cc(OC)c(OC)c(OC)c3)C2=O)cc1 0 2 13 1 -5 1
